Experiments:
[1] = Inhibition of Influenza B virus (B/Perth/211/2001) recombinant neuraminidase E197 mutant expressed in Sf21 insect cells after 60 mins by MUNANA based assay
How it was run: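 The enzyme source was virus grown in cell culture and solubilized in 1% CHAPS (final), then titrated to give similar fluorescence. Inhibitor (serial log10 dilutions in water, 0.01–10000 nM; one inhibitor 0.01–10000 μM) was added together with 100 μM MUNANA, with no preincubation. Fluorescence was read every minute for 60 min without stop solution. […] Duplicates.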

[2] = Inhibition of Influenza B virus (B/Perth/211/2001) recombinant neuraminidase E197 mutant expressed in Sf21 insect cells preincubated for 30 mins measured after 60 mins by MUNANA based assay
How it was run: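 Virus detergent extract (1% CHAPS final, titrated to similar fluorescence) was preincubated for 30 min with inhibitor (serial log10 dilutions in water, 0.01–10000 nM; one inhibitor 0.01–10000 μM). 100 μM MUNANA was then added and fluorescence read every minute for 60 min without stop solution. […] Duplicates.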

Structure (SMILES): O=C(O)C1(F)O[C@H]([C@H](O)[C@H](O)CO)[C@H](O)[C@@H](O)C1F (some centres not stated)
- IC50 [1]: 19400 nM

Structure (SMILES): CCC(CC)[C@H](NC(C)=O)[C@@H]1[C@H](O)[C@@H](C(=O)O)C[C@H]1NC(=N)N [PERAMIVIR ANHYDROUS]
- IC50 [2]: 41.5 nM
- Ki [2]: 8.2 nM
- IC50 [1]: 75.2 nM
- Ki [1]: 8.3 nM

Structure (SMILES): CCOC(=O)C1=C[C@@H](OC(CC)CC)[C@H](NC(C)=O)[C@@H](N)C1 [OSELTAMIVIR]
- IC50 [1]: 660 nM
- Ki [1]: 84 nM

From ChEMBL document CHEMBL1250488, “Structural and functional basis of resistance to neuraminidase inhibitors of influenza B viruses” (J Med Chem, 2010)
